From PubChem
KCNQ1 act: human KCNQ1 channel potentiation or activation. P51787. CHO-K1 KCNQ1, thallium flux FluxOR fluorescence; hits give high values. B-score at 10 µM. 310,000 compounds, 0.35% hits;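 active = fluorescence ratio B-score, a plate-corrected score, at least three library SD, with initial intensity B-score within 5 SD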
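Assay system: CHO-K1 cells stably expressing KCNQ1; Medium: assay buffer with matched DMSO; Also added: K+/Tl+ depolarizing stimulus; Dosing: single dose; Timing: dye 90 min, compound 20 min, room temperature; Measured by: kinetic FluxOR thallium fluorescence, 10-s 1-Hz baseline, 110-s post-stimulus read; Read-out: peak-minus-minimum fluorescence over initial fluorescence, negative-control normalized, B-scored.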
KCNK3 inh: human KCNK3 channel inhibition, primary screen | AID 602410 | 340,000 compounds, 0.84% hits | B-score at 10 µM | O14649 | CHO-KCNK3 thallium flux, FluxOR fluorescence; hits give low values;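 active = B-score under library mean minus 4 SD, starting fluorescence ratio at most library mean plus 5 SD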;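 also: more negative B-score means stronger inhibition of thallium flux through KCNK3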
hERG rescue: shields human hERG channel from block by proarrhythmic agents | CHO-hERG, FluxOR thallium flux, dofetilide IC70 present | AID 1511 | 310,000 compounds, 0.51% hits | activation (rescue from dofetilide block), less the hit threshold, % at 10 µM;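 active = activation above the mean of controls blocked by dofetilide plus 5 SD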;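 also: thallium influx through hERG after potassium depolarization seen as dye fluorescence rise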
Target sequence (Q12809 whole entry, looked up): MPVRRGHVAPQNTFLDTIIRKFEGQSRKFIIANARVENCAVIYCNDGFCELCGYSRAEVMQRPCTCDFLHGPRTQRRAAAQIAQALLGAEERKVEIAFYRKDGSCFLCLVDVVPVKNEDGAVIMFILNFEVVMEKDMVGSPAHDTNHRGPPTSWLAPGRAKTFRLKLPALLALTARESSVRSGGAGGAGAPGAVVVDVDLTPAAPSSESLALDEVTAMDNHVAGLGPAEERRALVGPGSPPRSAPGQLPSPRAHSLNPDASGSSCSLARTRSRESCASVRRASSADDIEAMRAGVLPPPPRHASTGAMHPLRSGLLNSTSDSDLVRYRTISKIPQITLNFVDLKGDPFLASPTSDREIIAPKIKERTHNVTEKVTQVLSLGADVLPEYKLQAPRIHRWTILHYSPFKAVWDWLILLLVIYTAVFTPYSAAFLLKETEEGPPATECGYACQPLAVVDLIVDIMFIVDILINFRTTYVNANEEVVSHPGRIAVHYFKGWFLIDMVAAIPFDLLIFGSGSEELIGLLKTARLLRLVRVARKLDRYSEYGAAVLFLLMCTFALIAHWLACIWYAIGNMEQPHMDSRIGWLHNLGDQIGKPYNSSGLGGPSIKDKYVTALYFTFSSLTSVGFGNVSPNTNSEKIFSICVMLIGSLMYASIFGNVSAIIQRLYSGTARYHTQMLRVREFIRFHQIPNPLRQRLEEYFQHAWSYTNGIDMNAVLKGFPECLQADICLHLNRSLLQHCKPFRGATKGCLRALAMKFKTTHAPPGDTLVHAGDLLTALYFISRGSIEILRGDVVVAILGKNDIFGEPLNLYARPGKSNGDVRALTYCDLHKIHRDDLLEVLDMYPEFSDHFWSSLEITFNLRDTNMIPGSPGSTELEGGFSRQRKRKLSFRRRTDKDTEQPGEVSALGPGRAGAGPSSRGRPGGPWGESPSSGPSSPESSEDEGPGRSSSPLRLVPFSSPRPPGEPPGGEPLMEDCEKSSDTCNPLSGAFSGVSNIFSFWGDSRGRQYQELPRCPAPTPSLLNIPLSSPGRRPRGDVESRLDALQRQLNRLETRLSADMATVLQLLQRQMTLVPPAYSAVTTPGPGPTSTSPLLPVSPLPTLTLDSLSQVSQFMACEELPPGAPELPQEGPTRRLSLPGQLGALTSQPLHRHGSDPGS
KCNQ1 inh: human KCNQ1 channel inhibition | AID 2642 | B-score at 10 µM | CHO-K1 KCNQ1, FluxOR thallium flux fluorescence; hits give high values | 310,000 compounds, 1.3% hits;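 active = compounds whose thallium flux B-score, printed positive for inhibition, exceeds three library SD while starting fluorescence stays within three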;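 also: channel opened by potassium depolarization with thallium stimulus after 20 min compound exposure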
KCNK9 block: inhibitors of human KCNK9 two-pore domain potassium channel. B-score at 10 µM. AID 488922. HEK293 KCNK9, FluxOR thallium flux fluorescence; hits give low values. Q9NPC2. 310,000 compounds, 1.2% hits;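 active = ratio B-score over 3 SD below the library mean, with starting fluorescence within 5 SD of its mean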;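 also: negative B-score means less thallium flux so channel inhibition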
KCNQ1 inh valid: reconfirmed blocker of the human KCNQ1 potassium channel. shares compounds with KCNQ1 inh. KCNQ1 cell line, FluxOR thallium flux fluorescence. inhibition, % at 10 µM. 1,600 compounds, 93% hits. AID 588353;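 active = primary screen active, with duplicate mean exceeding buffer control mean plus 3 SD of buffer wells, cut at about 28% in these data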;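 also: 0% = buffer control ratio and 100% = XE991 inhibitor control ratio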
CHO Tl flux: counter-screen for KCNQ1 inhibitors: effect in parental CHO cells | shares compounds with KCNQ1 inh | parental CHO-K1, FluxOR thallium flux fluorescence ratio; hits give low values; zero means no signal rise above baseline | fluorescence ratio (Tl flux) at 10 µM | 1,600 compounds, 21% hits | AID 588366;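 active = mean of duplicate thallium-flux fluorescence ratios in parental host cells more than 5 SD below the buffer control mean, cut at about 0.38 in these data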;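 also: ratio is peak minus minimum fluorescence divided by baseline fluorescence; actives read low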
KCNQ1 APC inh: blocks human KCNQ1 current in automated patch clamp; shares compounds with KCNQ1 inh; KCNQ1-CHO cells; calls only at 10 µM; 490 compounds, 20% hits;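 active = KCNQ1 current drop exceeding 3 SD of negative control wells, seen in both duplicate runs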;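 also: steady state current during a 2 s step from -80 to +40 mV; negative values mean current inhibition and positive values mean potentiation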
KCNQ2 inh: selectivity of KCNQ1 inhibitors: inhibition of rat KCNQ2 channel. shares compounds with KCNQ1 inh. KCNQ2 cells, FluxOR thallium flux fluorescence. inhibition, % at 10 µM. 1,600 compounds, 71% hits;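 active = mean percent inhibition of the KCNQ2 thallium signal more than 5 SD above the buffer-only control wells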;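 also: KCNQ2 expressed in CHO cells; 0% = buffer control wells and 100% = XE-991 inhibitor control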
KCNQ1 KCNE1 spec: KCNQ1 inhibitor that also blocks human KCNQ1/KCNE1 channel; shares compounds with KCNQ1 inh; KCNQ1/KCNE1 cells, FluxOR thallium flux fluorescence; inhibition, % at 10 µM; 1,600 compounds, 77% hits;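 active = mean percent inhibition of duplicate wells above the buffer-only control mean plus 3 SD of those controls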;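 also: 0% = buffer only wells and 100% = XE-991 inhibitor control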
* marks the source's active call; other numbers are inactive results; i = inactive; . = no result shown; + = active, no number. Shown are actives, neighbours in structure and some others; about 3.1% of the full set was active somewhere.

SMILES	KCNQ1 act	KCNK3 inh	hERG rescue	KCNQ1 inh	KCNK9 block	KCNQ1 inh valid	CHO Tl flux	KCNQ2 inh	KCNQ1 KCNE1 spec	others
COc1ccc2oc(C(=O)NCC(c3ccco3)N(C)C)c(C)c2c1 (centres undefined)	i	i	-11.2	i	i	.	.	.	.
Cc1ccc(S(=O)(=O)NCc2ccncc2)c(C)c1C	i	i	-19.8	7*	i	55.5*	0.511	i	i
Cc1ccc(N(CC(=O)NCc2ccco2)C(=O)CCC(=O)Nc2ccccn2)c(C)c1	i	i	-12.3	i	i	.	.	.	.
COc1ccc(OC)c(NC(=O)COC(=O)c2ccc(OC)c(S(=O)(=O)N3CCOCC3)c2)c1	.	i	.	.	.	.	.	.	.
C=CCSc1nsc(NC(=O)Nc2ccc(F)cc2)n1	i	i	-10.7	14*	i	64.0*	0.506	i	i
CC(C)CSC1=NSC2=NC(=O)/C(=C\c3coc4ccccc4c3=O)C(=N)N12	i	i	-45.6	25*	i	+	0.004*	i	i
Cc1cc(C)cc(NC(=S)NCCSc2ccc(Cl)cc2)c1	i	i	-11.5	10*	i	110.5*	0.432	108.0%*	112.5%*	KCNQ1 APC inh=i
CCOC(=O)c1c(C)n(C)c2cc(Br)c(O)c(O)c12	i	i	-5.0	6*	i	0.0	0.503	59.3%*	i
Cc1ccc(NC(=O)CSCC(=O)Nc2ccccc2N2CCCCC2)cc1	i	i	-15.7	8*	i	114.5*	0.424	i	167.5%*	KCNQ1 APC inh=+
COc1ccc(S(=O)(=O)Nc2ccccc2C(=O)Nc2nc(-c3ccc(F)cc3)cs2)cc1OC	i	i	-20.4	9*	i	166.5*	0.318*	89.0%*	+
O=C(Nc1cccc(Cl)c1)Nc1ccc2nccnc2c1	i	i	-8.5	7*	i	98.5*	0.434	92.0%*	100.5%*	KCNQ1 APC inh=i
Cc1ccc(-c2csc(=Nc3cccnc3)n2CCCn2ccnc2)cc1C	i	i	-17.4	12*	i	42.5*	0.446	79.7%*	i
O=C(O)C(Cc1ccccc1)N1C(=O)/C(=C/c2cccnc2)SC1=S (centres undefined)	i	i	-7.8	i	i	.	.	.	.
CC(C)(C)OC(=O)N[C@H](C(=O)OC(C)(C)C)c1ccc2ccccc2c1	.	i	.	.	.	.	.	.	.
Cc1ncc(C[n+]2ccc(C)c(C)c2)c(N)n1	i	i	-7.3	i	i	.	.	.	.
Cc1cccc(OCCC(=O)OCC(=O)Nc2c(C)nn(-c3ccccc3)c2C)c1	i	i	-19.8	10*	i	32.5*	0.469	64.3%*	35.5%*
Cc1nn(C)c(C)c1NC(=O)Nc1ccc(Cl)c(Cl)c1	i	i	-20.9	6*	i	77.0*	0.464	i	76.0%*
CC1(C2CC2)NC(=O)N(CC(=O)Nc2ccc(C(F)(F)F)cc2)C1=O (centres undefined)	.	i	.	.	.	.	.	.	.
Cn1nccc1-c1cc(Cl)cc(Cl)c1O	i	i	-8.2	i	i	.	.	.	.
COc1ccccc1C(=O)NCCC(=O)NCC1CCCCC1	.	i	.	.	.	.	.	.	.
CSc1ccc(OC2CCCCC2NS(=O)(=O)c2ccc(Cl)cc2)cc1 (centres undefined)	i	i	-8.2	6*	i	119.5*	0.406	115.0%*	142.0%*	KCNQ1 APC inh=i
Cc1ccc2ncc(S(=O)(=O)c3ccccc3)c(N3CCCCC3C)c2c1 (centres undefined)	i	i	-20.9	7*	i	126.0*	0.322*	130.7%*	+
O=C(O)C1CCN(C(=O)c2ccccc2N2C(=O)[C@@H]3Cc4c([nH]c5ccccc45)C(c4cccc(Cl)c4)N3C2=O)CC1 (some centres undefined)	i	i	-9.2	i	i	.	.	.	.
O=C(c1cc(-c2ccco2)on1)N1CCN(C(c2ccccc2)c2ccccc2)CC1	i	i	-8.5	8*	i	123.5*	0.431	95.7%*	141.5%*
O=[N+]([O-])c1cccc(-c2cnc3ccccc3n2)c1	i	i	-9.4	i	i	.	.	.	.
SMILES	KCNQ1 act	KCNK3 inh	hERG rescue	KCNQ1 inh	KCNK9 block	KCNQ1 inh valid	CHO Tl flux	KCNQ2 inh	KCNQ1 KCNE1 spec	others
CCCC(C)C(=O)Nc1ccccc1C(=O)OCC (centres undefined)	i	i	-1.9	i	i	.	.	.	.
O=C(Cc1ccccc1)Nc1ncccn1	i	i	-1.7	i	i	.	.	.	.
Cc1ccc(NC(=S)Nc2ccc(OC(F)F)c(Cl)c2)cc1F	i	i	-33.9	14*	i	88.5*	0.491	i	i	KCNQ1 APC inh=i
COCCn1cnc2c1c(=O)n(CC(=O)NC(=O)NC(C)(C)C)c(=O)n2Cc1ccccc1	i	i	-5.6	i	i	.	.	.	.
COCc1cc(N2CCN(c3ccccc3F)CC2)nc(-c2ccccc2)n1	i	i	-3.5	6*	i	51.0*	0.506	59.7%*	139.5%*
COc1ccccc1NC(=O)CCNC(=O)c1ccc(C)cc1	i	i	-6.3	i	i	.	.	.	.
O=C(CN1CCN(S(=O)(=O)c2ccc(F)cc2)CC1)NCC1(N2CCOCC2)CCCCC1	.	i	.	.	.	.	.	.	.
Cc1ccccc1S(=O)(=O)Nc1nc2ccccc2nc1N1CCc2ccccc2C1	i	i	-17.7	7*	i	84.5*	0.389	92.3%*	121.5%*
CC1CCCN(C(=O)COC(=O)C2CCN(S(=O)(=O)c3ccc4c(c3)OCCO4)CC2)C1 (centres undefined)	i	i	-10.4	i	i	.	.	.	.
Cc1cc(Cl)ccc1NC(=S)NCCc1ccc(Cl)cc1	i	i	-5.5	14*	i	69.5*	0.472	78.7%*	103.0%*
Cc1ccc(-c2csc(NC(=O)CSc3nc4ccccc4c(=O)n3CCCN(C)C)n2)cc1	i	i	-45.6	8*	i	118.5*	0.293*	101.3%*	154.0%*
CC(=O)Nc1ccc(NC(=O)CCNC(=O)c2ccccc2Cl)cc1	i	i	-2.8	i	i	.	.	.	.
